In ChEMBL document CHEMBL4130549, “Synthesis and bioactivities study of new antibacterial peptide mimics: The dialkyl cationic amphiphiles” (Eur J Med Chem, 2018):
Activity calls are given as the source filed them. No cut-off for these calls is given here.

How the values were obtained:
Staphylococcus aureus [1] = test: Antibiofilm activity against Staphylococcus aureus ATCC 29213 assessed as bacterial cell viability in biofilm at 2 ug/ml after 24 hrs (reference value: 21.9 log10CFU/ml); assay type: functional
Summary of the method: (§1)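 Mid-log cells at ~10⁵ CFU/mL grown stationary in 96-well plates (S. aureus in MHB for 24 h; E. coli in M9 with 0.02% casamino acids and 0.5% glycerol for 72 h). After washing, biofilms exposed 24 h at 37 °C to 2-128 µg/mL; detached with trypsin-EDTA, serially plated, viability given as log10 CFU/well against an untreated control.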

Staphylococcus aureus [2] = test: Antibiofilm activity against Staphylococcus aureus ATCC 29213 assessed as bacterial cell viability in biofilm at 4 ug/ml after 24 hrs (reference value: 21.9 log10CFU/ml); assay type: functional; summary of the method: as §1
[3] = Selectivity index, ratio of HC50 for sheep RBC to MIC for Staphylococcus aureus ATCC 29213; assay type: toxicity; settings: sheep red blood cells (erythrocytes), read-out: Selectivity Index
Summary of the method: (§2)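 HC50 from sheep RBC lysis: 5% RBC suspension exposed 1 h at 37 °C to a 5120–10 µg/mL series, with A540 of supernatant scaled to 0.1% Triton X-100. MIC by CLSI broth microdilution in cation-adjusted MHB, ~10^6 CFU/mL, 256–0.5 µg/mL, 37 °C for 16–20 h, duplicates with at least two repeats.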

[4] = Selectivity index, ratio of HC50 for sheep RBC to MIC for Escherichia coli ATCC 25922; assay type: toxicity; settings: sheep red blood cells (erythrocytes), read-out: Selectivity Index; summary of the method: as §2
Staphylococcus aureus [5] = test: Bactericidal activity against Staphylococcus aureus ATCC 29213 assessed as time required to kill early exponential phase at 8 ug/ml by time kill assay; assay type: functional
Summary of the method: (§3)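 Overnight culture diluted 1:10,000 in MHB and shaken at 37 °C, 225 rpm, for 2 h (early exponential) or 5 h (late exponential), then exposed to compound at 6× and 8× MIC in tubes at 37 °C, 225 rpm. Samples (100 µL) taken at intervals, pelleted, resuspended in PBS, and ten-fold dilutions plated on MHA overnight at 37 °C for CFU/mL. Biological replicates.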

Staphylococcus aureus [6] = test: Bactericidal activity against Staphylococcus aureus ATCC 29213 assessed as time required to kill early exponential phase at 6 ug/ml by time kill assay; assay type: functional; summary of the method: as §3
Staphylococcus aureus [7] = test: Bactericidal activity against Staphylococcus aureus ATCC 29213 assessed as time required to kill late exponential phase at 6 to 8 ug/ml by time kill assay; assay type: functional; summary of the method: as §3
Escherichia coli [8] = test: Bactericidal activity against Escherichia coli ATCC 25922 assessed as time required to kill early exponential phase at 12 to 16 ug/ml by time kill assay; assay type: functional
Staphylococcus aureus [9] = test: Antibiofilm activity against Staphylococcus aureus ATCC 29213 assessed as bacterial cell viability in biofilm at 8 ug/ml after 24 hrs (reference value: 21.9 log10CFU/ml); assay type: functional; summary of the method: as §1
Staphylococcus aureus [10] = test: Antibiofilm activity against Staphylococcus aureus ATCC 29213 assessed as bacterial cell viability in biofilm at 16 ug/ml after 24 hrs (reference value: 21.9 log10CFU/ml); assay type: functional; summary of the method: as §1
Staphylococcus aureus [11] = test: Antibiofilm activity against Staphylococcus aureus ATCC 29213 assessed as bacterial cell viability in biofilm at 32 ug/ml after 24 hrs (reference value: 21.9 log10CFU/ml); assay type: functional; summary of the method: as §1
Staphylococcus aureus [12] = test: Antibiofilm activity against Staphylococcus aureus ATCC 29213 assessed as bacterial cell viability in biofilm at 64 ug/ml after 24 hrs (reference value: 21.9 log10CFU/ml); assay type: functional; summary of the method: as §1
Staphylococcus aureus [13] = test: Antibiofilm activity against Staphylococcus aureus ATCC 29213 assessed as bacterial cell viability in biofilm at 128 ug/ml after 24 hrs (reference value: 21.9 log10CFU/ml); assay type: functional; summary of the method: as §1
Escherichia coli [14] = test: Antibiofilm activity against Escherichia coli ATCC 25922 assessed as bacterial cell viability in biofilm at 4 ug/ml after 24 hrs (reference value: 25.9 log10CFU/ml); assay type: functional; summary of the method: as §1
Escherichia coli [15] = test: Antibiofilm activity against Escherichia coli ATCC 25922 assessed as bacterial cell viability in biofilm at 8 ug/ml after 24 hrs (reference value: 25.9 log10CFU/ml); assay type: functional; summary of the method: as §1
Escherichia coli [16] = test: Antibiofilm activity against Escherichia coli ATCC 25922 assessed as bacterial cell viability in biofilm at 16 ug/ml after 24 hrs (reference value: 25.9 log10CFU/ml); assay type: functional; summary of the method: as §1
Escherichia coli [17] = test: Antibiofilm activity against Escherichia coli ATCC 25922 assessed as bacterial cell viability in biofilm at 64 ug/ml after 24 hrs (reference value: 25.9 log10CFU/ml); assay type: functional; summary of the method: as §1
Escherichia coli [18] = test: Antibiofilm activity against Escherichia coli ATCC 25922 at 8 to 128 ug/ml after 72 hrs by crystal violet staining based assay; assay type: functional, organism-based
Summary of the method: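 Biofilms grown in 24-well plates for about 72 h at 37 °C, treated, stained with 1.0% crystal violet, rinsed, dried, dye taken up in 95% ethanol for 1 h at room temperature, then photographed.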

Escherichia coli [19] = test: Antibiofilm activity against Escherichia coli ATCC 25922 after 24 hrs by turbidity method; assay type: functional
Summary of the method: (§4)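 MBEC: biofilms grown 24 h at 37 °C from 1:1000-diluted exponential-phase culture; planktonic cells removed, twofold dilutions in fresh medium added for 24 h at 37 °C, then fresh medium alone for 24 h recovery. MBEC is the lowest concentration with no visible turbidity.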

Staphylococcus aureus [20] = test: Antibiofilm activity against Staphylococcus aureus ATCC 29213 after 24 hrs by turbidity method; assay type: functional; summary of the method: as §4
Escherichia coli [21] = test: Antibiofilm activity against Escherichia coli ATCC 25922 after 24 hrs by crystal violet staining method; assay type: functional
Summary of the method: (§5)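 MBIC: twofold dilutions in MHB inoculated with 1:1000-diluted exponential-phase culture (10⁸ CFU/mL), 24 h at 37 °C. Wells rinsed, stained 10 min with 0.1% crystal violet, dye dissolved in ethanol, OD540 read; MBIC80 taken from dose–response versus untreated wells.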

Staphylococcus aureus [22] = test: Antibiofilm activity against Staphylococcus aureus ATCC 29213 after 24 hrs by crystal violet staining method; assay type: functional; summary of the method: as §5
Escherichia coli [23] = test: Ratio of MBEC to MIC for Escherichia coli ATCC 25922 after 24 hrs; assay type: functional
Summary of the method: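 For MBEC, biofilms grown 24 h at 37 °C from a 1:1000 dilution of exponential-phase culture, washed, exposed 24 h to two-fold compound dilutions in fresh medium, then recovered 24 h in medium alone; MBEC is the lowest concentration with no turbidity. MIC by CLSI broth microdilution in cation-adjusted MHB, ~10^6 CFU/mL inoculum, 37 °C, 16–20 h.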

Staphylococcus aureus [24] = test: Antibacterial activity against Staphylococcus aureus ATCC 29213 after 20 serial passages measured after 16 to 20 hrs by broth microdilution method; assay type: functional, organism-based
Summary of the method: (§6)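 Sub-MIC serial passaging: after an initial broth microdilution MIC, cells grown at MIC/2 were transferred into a new MIC assay after each 24 h incubation, for 20 passages. MIC was plotted against days to follow resistance development. Passaging controls were norfloxacin for S. aureus and colistin for E. coli.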

Escherichia coli [25] = test: Antibacterial activity against Escherichia coli ATCC 25922 after 20 serial passages measured after 16 to 20 hrs by broth microdilution method; assay type: functional, organism-based; summary of the method: as §6

**Q.** For `CCCCCCCCCN(CCCCCCCCC)C(=O)[C@@H](N)CCCCN.Cl.Cl`, which Activity (Staphylococcus aureus [1]) is on record?
**A.** Its Activity is 19.9 log10CFU.

**Q.** And the Activity (Staphylococcus aureus [2])?
**A.** The Activity was 18.6 log10CFU.

**Q.** What about the selectivity ratio [3] of the same compound?
**A.** The selectivity ratio was 133.

**Q.** And the selectivity ratio [4]?
**A.** Its selectivity ratio is 66.5.

**Q.** What about the Time (Staphylococcus aureus [5]) of the same compound?
**A.** Its Time is 0.5 h.

**Q.** What about the Time (Staphylococcus aureus [6]) of the same compound?
**A.** The Time was 120 min.

**Q.** What about the Time (Staphylococcus aureus [7]) of the same compound?
**A.** Its Time is 6 h.

**Q.** What about the Time (Escherichia coli [8]) of the same compound?
**A.** Its Time is 0.5 h.

**Q.** What about the Activity (Staphylococcus aureus [9]) of the same compound?
**A.** The Activity was 11.9 log10CFU.

**Q.** And the Activity (Staphylococcus aureus [10])?
**A.** Its Activity is 11.5 log10CFU.

**Q.** And the Activity (Staphylococcus aureus [11])?
**A.** The Activity was 9.9 log10CFU.

**Q.** And the Activity (Staphylococcus aureus [12])?
**A.** The Activity was 7.9 log10CFU.

**Q.** And the Activity (Staphylococcus aureus [13])?
**A.** The Activity was 7.6 log10CFU.

**Q.** And the Activity (Escherichia coli [14])?
**A.** The Activity was 23.9 log10CFU.

**Q.** What about the Activity (Escherichia coli [15]) of the same compound?
**A.** Its Activity is 8.4 log10CFU.

**Q.** And the Activity (Escherichia coli [16])?
**A.** Its Activity is 4.1 log10CFU.

**Q.** And the Activity (Escherichia coli [17])?
**A.** The Activity was 0.3 log10CFU.

**Q.** And the Activity (Escherichia coli [18])?
**A.** Its Activity is “Active”.

**Q.** And the MBEC (Escherichia coli [19])?
**A.** The MBEC was 128 µg/mL.

**Q.** And the MBEC (Staphylococcus aureus [20])?
**A.** The MBEC was 64 µg/mL.

**Q.** What about the MBIC80 (Escherichia coli [21]) of the same compound?
**A.** Its MBIC80 is 53.9 µg/mL.

**Q.** And the MBIC90 (Escherichia coli [21])?
**A.** Its MBIC90 is 73.6 µg/mL.

**Q.** What about the MBIC80 (Staphylococcus aureus [22]) of the same compound?
**A.** Its MBIC80 is 18 µg/mL.

**Q.** And the MBIC90 (Staphylococcus aureus [22])?
**A.** Its MBIC90 is 26.9 µg/mL.

**Q.** And the Ratio (Escherichia coli [23])?
**A.** Its Ratio is 64.

**Q.** What about the Activity (Staphylococcus aureus [24]) of the same compound?
**A.** Its Activity is “Active”.

**Q.** What about the Activity (Escherichia coli [25]) of the same compound?
**A.** Its Activity is “Active”.
